{"source": "ChEMBL document CHEMBL1132226", "about": "“1,2,5-Oxadiazole N-oxide derivatives and related compounds as potential antitrypanosomal drugs: structure-activity relationships” (1999)", "data": [{"test_system": "Trypanosoma cruzi", "experiment": "(§1) The compound was tested in vitro for antitrypanosomal activity against Trypanosoma cruzi epimastigotes at a dose of 25 uM", "type": "functional", "how_it_was_run": "(§2)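 T. cruzi Tulahuen 2 epimastigotes were grown at 28 °C in axenic BHI-tryptose medium with 10% fetal calf serum. Inocula came from a 10-day stationary culture, starting at 1 × 10⁶ cells/mL. Compound was added from a DMSO stock before inoculation, with final DMSO ≤0.4%; controls had 0.4% DMSO and no drug. Growth was read as A600 daily. Percent inhibition = {1 − [(Ap − A0p)/(Ac − A0c)]} × 100, using day-5 versus day-0 absorbances. Values are the mean of three experiments.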", "units": {"inhibition at 25 µM": "%"}, "values": [{"smiles": "CCCCNC(=O)c1ccc2nonc2c1", "inhibition at 25 µM": 0}, {"smiles": "CCCCCCNC(=O)c1ccc2nonc2c1", "inhibition at 25 µM": 10}]}, {"test_system": "Trypanosoma cruzi", "experiment": "In vitro antitrypanosomal activity against Trypanosoma cruzi epimastigotes at dose 25 uM", "type": "functional", "how_it_was_run": "as §2", "units": {"inhibition at 25 µM": "%"}, "values": [{"smiles": "CN(C)CCCNC(=O)c1ccc2no[n+]([O-])c2c1", "inhibition at 25 µM": 15}, {"smiles": "O=C(NCCCN1CCOCC1)c1ccc2no[n+]([O-])c2c1", "inhibition at 25 µM": 19}, {"smiles": "CCN(CC)CCCNC(=O)N/N=C/c1ccc2no[n+]([O-])c2c1", "inhibition at 25 µM": 8}, {"smiles": "CCCCNC(=O)N/N=C/c1ccc2c(c1)[n+]([O-])c(C#N)c(N)[n+]2[O-]", "inhibition at 25 µM": 17}, {"smiles": "CCCCNC(=O)N/N=C/c1ccc2c(c1)[n+]([O-])cc[n+]2[O-]", "inhibition at 25 µM": 23}, {"smiles": "CCCCNC(=O)N/N=C/c1no[n+]([O-])c1C", "inhibition at 25 µM": 0}, {"smiles": "[O-][n+]1onc(-c2ccccc2)c1CNCCCN1CCOCC1", "inhibition at 25 µM": 38}, {"smiles": "CCCCCCNC(=O)N/N=C/c1c(-c2ccccc2)no[n+]1[O-]", "inhibition at 25 µM": 53}, {"smiles": "Cc1c(CNCCCN2CCOCC2)no[n+]1[O-]", "inhibition at 25 µM": 0}, {"smiles": "O=C(NCCCN1CCCCC1)c1ccc2no[n+]([O-])c2c1", "inhibition at 25 µM": 45}, {"smiles": "CCCCCCNC(=O)N/N=C/c1ccc2no[n+]([O-])c2c1", "inhibition at 25 µM": 55}, {"smiles": "CCCCNC(=O)N/N=C/c1ccc2no[n+]([O-])c2c1", "inhibition at 25 µM": 45}, {"smiles": "CCCCNC(=O)N/N=C/c1c(C)[n+]([O-])c2ccccc2[n+]1[O-]", "inhibition at 25 µM": 6}, {"smiles": "CCCCCCNC(=O)c1ccc2no[n+]([O-])c2c1", "inhibition at 25 µM": 79}, {"smiles": "CCCCNC(=O)N/N=C/c1c(-c2ccccc2)no[n+]1[O-]", "inhibition at 25 µM": 17}, {"smiles": "CCN(CC)CCCNCc1c(-c2ccccc2)no[n+]1[O-]", "inhibition at 25 µM": 22}, {"smiles": "CCCCNC(=O)c1ccc2no[n+]([O-])c2c1", "inhibition at 25 µM": 90}, {"smiles": "Cc1c(CNCCCN2CCCCC2)no[n+]1[O-]", "inhibition at 25 µM": 0}, {"smiles": "CCCCNCc1ccc2no[n+]([O-])c2c1", "inhibition at 25 µM": 21}, {"smiles": "CCCCNC(=O)N/N=C/c1ccc2nonc2c1", "inhibition at 25 µM": 0}, {"smiles": "CCCCNC(=O)NNCc1ccc2no[n+]([O-])c2c1", "inhibition at 25 µM": 55}, {"smiles": "CCN(CC)CCCNC(=O)c1ccc2no[n+]([O-])c2c1", "inhibition at 25 µM": 17}, {"smiles": "CCCCNC(=O)N/N=C/c1ccc2c(c1)[n+]([O-])c(C)c(C)[n+]2[O-]", "inhibition at 25 µM": 0}, {"smiles": "CCCCCCNC(=O)N/N=C/c1no[n+]([O-])c1C", "inhibition at 25 µM": 3}, {"smiles": "CN(C)CCCNC(=O)N/N=C/c1ccc2no[n+]([O-])c2c1", "inhibition at 25 µM": 11}]}, {"test_system": "Trypanosoma cruzi", "experiment": "as §1", "units": {"inhibition at 25 µM": "%"}, "values": [{"smiles": "CC1CS(=O)(=O)CCN1/N=C/c1ccc([N+](=O)[O-])o1", "note": "(stereo not drawn) [NIFURTIMOX]", "inhibition at 25 µM": 100}]}]}
